According to ChEMBL document CHEMBL4152196, “Design, synthesis and biological evaluation of novel trimethylangelicin analogues targeting nuclear factor kB (NF-kB)” (Eur J Med Chem, 2018):
pIC50: −log10 of the molar value. Active and inactive are the calls of the source. The calls are words filed in the database; no cut-off is given here.

What was measured:
[1] = Inhibition of NF-kappaB (unknown origin) assessed as decrease in NF-kappaB/DNA interaction using 32P-labeled target NF-kappaB double-stranded oligonucleotide after 30 mins by EMSA; parameters: species or system Homo sapiens
How it was run: (§1)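 Purified NF-κB p50 (0.1 µl/20 µl, 50 gsu) was combined with 0.25 ng of ³²P-labeled double-stranded NF-κB consensus oligonucleotide. Bound 30 min at room temperature, then run on 6% polyacrylamide in 0.25× TBE at 200 V. IC₅₀ is 50% inhibition of the complex.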

[2] = test system: IB3-1; assay: Antiproliferative activity against human IB3-1 cells after 2 days by cell counting analysis; type: cell-based; conditions: IB3-1, 48 h
How it was run: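 IB3-1 cells from a CF patient (ΔF508/W1282X), immortalized with adeno12/SV40, grown in LHC-8 with 5% FBS and no gentamycin at 37°C/5% CO₂. Treated at 12.5, 25, 50, 100, 200 and 800 µM. Cells counted by Coulter counter after 2 days, with untreated cells in log phase. IC₅₀ is the concentration giving 50% inhibition of cell growth.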

[3] = species on record: Homo sapiens; assay: Inhibition of NF-kappaB (unknown origin) assessed as decrease in NF-kappaB/DNA interaction at 12.5 to 100 uM using 32P-labeled target NF-kappaB double-stranded oligonucleotide after 30 mins by EMSA; how it was run: as §1
[4] = test system: Salmon testes DNA; assay: Induction of damage in salmon testes DNA at 100 uM in presence of 2.5 to 7.5 J/cm2 UVA irradiation by ethidium bromide dye-based agarose gel electrophoresis analysis; type: nucleic-acid assay; conditions: salmonidae
[5] = test system: Salmonella typhimurium; assay: Genotoxicity in Salmonella typhimurium TA98 assessed as revertant colonies at 5 uL/plate in absence of Sprague-Dawley rat S9 metabolic activation after 72 hrs by Ames test (reference value: 1); type: toxicity, organism-based; conditions: salmonella enterica subsp. enterica serovar typhimurium
[6] = test system: Salmonella typhimurium; assay: Genotoxicity in Salmonella typhimurium TA98 assessed as revertant colonies at 1 uL/plate in absence of Sprague-Dawley rat S9 metabolic activation after 72 hrs by Ames test (reference value: 1); type: toxicity, organism-based; conditions: salmonella enterica subsp. enterica serovar typhimurium
[7] = test system: Salmonella typhimurium; assay: Genotoxicity in Salmonella typhimurium TA98 assessed as revertant colonies at 10 uL/plate in absence of Sprague-Dawley rat S9 metabolic activation after 72 hrs by Ames test (reference value: 1); type: toxicity, organism-based; conditions: salmonella enterica subsp. enterica serovar typhimurium
[8] = test system: Salmonella typhimurium; assay: Genotoxicity in Salmonella typhimurium TA98 assessed as revertant colonies at 50 uL/plate in absence of Sprague-Dawley rat S9 metabolic activation after 72 hrs by Ames test (reference value: 1); type: toxicity, organism-based; conditions: salmonella enterica subsp. enterica serovar typhimurium
[9] = test system: Salmonella typhimurium; assay: Genotoxicity in Salmonella typhimurium TA98 assessed as revertant colonies at 100 uL/plate in absence of Sprague-Dawley rat S9 metabolic activation after 72 hrs by Ames test (reference value: 1); type: toxicity, organism-based; conditions: salmonella enterica subsp. enterica serovar typhimurium
[10] = test system: Salmonella typhimurium; assay: Genotoxicity in Salmonella typhimurium TA98 assessed as revertant colonies at 1 uL/plate in presence of Sprague-Dawley rat S9 metabolic activation after 72 hrs by Ames test (reference value: 1); type: toxicity, organism-based; conditions: salmonella enterica subsp. enterica serovar typhimurium
[11] = test system: Salmonella typhimurium; assay: Genotoxicity in Salmonella typhimurium TA98 assessed as revertant colonies at 5 uL/plate in presence of Sprague-Dawley rat S9 metabolic activation after 72 hrs by Ames test (reference value: 1); type: toxicity, organism-based; conditions: salmonella enterica subsp. enterica serovar typhimurium
[12] = test system: Salmonella typhimurium; assay: Genotoxicity in Salmonella typhimurium TA98 assessed as revertant colonies at 10 uL/plate in presence of Sprague-Dawley rat S9 metabolic activation after 72 hrs by Ames test (reference value: 1); type: toxicity, organism-based; conditions: salmonella enterica subsp. enterica serovar typhimurium
[13] = test system: Salmonella typhimurium; assay: Genotoxicity in Salmonella typhimurium TA98 assessed as revertant colonies at 50 uL/plate in presence of Sprague-Dawley rat S9 metabolic activation after 72 hrs by Ames test (reference value: 1); type: toxicity, organism-based; conditions: salmonella enterica subsp. enterica serovar typhimurium
[14] = test system: Salmonella typhimurium; assay: Genotoxicity in Salmonella typhimurium TA98 assessed as revertant colonies at 100 uL/plate in presence of Sprague-Dawley rat S9 metabolic activation after 72 hrs by Ames test (reference value: 1); type: toxicity, organism-based; conditions: salmonella enterica subsp. enterica serovar typhimurium
[15] = test system: Salmonella typhimurium; assay: Genotoxicity in Salmonella typhimurium TA100 assessed as revertant colonies at 1 uL/plate in absence of Sprague-Dawley rat S9 metabolic activation after 72 hrs by Ames test (reference value: 1); type: toxicity, organism-based; conditions: salmonella enterica subsp. enterica serovar typhimurium
[16] = test system: Salmonella typhimurium; assay: Genotoxicity in Salmonella typhimurium TA100 assessed as revertant colonies at 5 uL/plate in absence of Sprague-Dawley rat S9 metabolic activation after 72 hrs by Ames test (reference value: 1); type: toxicity, organism-based; conditions: salmonella enterica subsp. enterica serovar typhimurium
[17] = test system: Salmonella typhimurium; assay: Genotoxicity in Salmonella typhimurium TA100 assessed as revertant colonies at 10 uL/plate in absence of Sprague-Dawley rat S9 metabolic activation after 72 hrs by Ames test (reference value: 1); type: toxicity, organism-based; conditions: salmonella enterica subsp. enterica serovar typhimurium
[18] = test system: Salmonella typhimurium; assay: Genotoxicity in Salmonella typhimurium TA100 assessed as revertant colonies at 50 uL/plate in absence of Sprague-Dawley rat S9 metabolic activation after 72 hrs by Ames test (reference value: 1); type: toxicity, organism-based; conditions: salmonella enterica subsp. enterica serovar typhimurium
[19] = test system: Salmonella typhimurium; assay: Genotoxicity in Salmonella typhimurium TA100 assessed as revertant colonies at 100 uL/plate in absence of Sprague-Dawley rat S9 metabolic activation after 72 hrs by Ames test (reference value: 1); type: toxicity, organism-based; conditions: salmonella enterica subsp. enterica serovar typhimurium
[20] = test system: Salmonella typhimurium; assay: Genotoxicity in Salmonella typhimurium TA100 assessed as revertant colonies at 1 uL/plate in presence of Sprague-Dawley rat S9 metabolic activation after 72 hrs by Ames test (reference value: 1); type: toxicity, organism-based; conditions: salmonella enterica subsp. enterica serovar typhimurium
[21] = test system: Salmonella typhimurium; assay: Genotoxicity in Salmonella typhimurium TA100 assessed as revertant colonies at 5 uL/plate in presence of Sprague-Dawley rat S9 metabolic activation after 72 hrs by Ames test (reference value: 1); type: toxicity, organism-based; conditions: salmonella enterica subsp. enterica serovar typhimurium
[22] = test system: Salmonella typhimurium; assay: Genotoxicity in Salmonella typhimurium TA100 assessed as revertant colonies at 10 uL/plate in presence of Sprague-Dawley rat S9 metabolic activation after 72 hrs by Ames test (reference value: 1); type: toxicity, organism-based; conditions: salmonella enterica subsp. enterica serovar typhimurium
[23] = test system: Salmonella typhimurium; assay: Genotoxicity in Salmonella typhimurium TA100 assessed as revertant colonies at 50 uL/plate in presence of Sprague-Dawley rat S9 metabolic activation after 72 hrs by Ames test (reference value: 1); type: toxicity, organism-based; conditions: salmonella enterica subsp. enterica serovar typhimurium
[24] = test system: Salmonella typhimurium; assay: Genotoxicity in Salmonella typhimurium TA100 assessed as revertant colonies at 100 uL/plate in presence of Sprague-Dawley rat S9 metabolic activation after 72 hrs by Ames test (reference value: 1); type: toxicity, organism-based; conditions: salmonella enterica subsp. enterica serovar typhimurium
[25] = test system: Salmon testes DNA; assay: Induction of damage in salmon testes DNA at 100 uM in absence of 2.5 to 7.5 J/cm2 UVA irradiation by ethidium bromide dye-based agarose gel electrophoresis analysis; type: nucleic-acid assay; conditions: salmonidae
[26] = species on record: Homo sapiens; assay: Inhibition of NF-kappaB (unknown origin) assessed as decrease in NF-kappaB/DNA interaction at 12.5 uM using 32P-labeled target NF-kappaB double-stranded oligonucleotide after 30 mins by EMSA

CCc1cc2c(C)cc(=O)oc2c2c(C)coc12
pIC50 [1]: 4.62 | pIC50 [2]: < 3.70 | inhibition [3]: Active

Cc1cc2c(C(C)C)cc(=O)oc2c2c(C)coc12
pIC50 [1]: 4.72 | pIC50 [2]: < 3.70 | inhibition [3]: Active

CCCc1cc(=O)oc2c1cc(C)c1occ(C)c12
pIC50 [1]: 4.66 | pIC50 [2]: 3.70 | inhibition [3]: Active

Cc1cc(=O)oc2c1cc(C)c1occ(C)c12
Activity [4]: Active | T/C [5]: 0.63 | T/C [6]: 1.03 | T/C [7]: 1.16 | T/C [8]: 0.97 | T/C [9]: 1.22 | T/C [10]: 0.75 | T/C [11]: 1.9 | T/C [12]: 4.5 | T/C [13]: 8.25 | T/C [14]: 6.86 | T/C [15]: 0.99 | T/C [16]: 1.03 | T/C [17]: 1.06 | T/C [18]: 1.09 | T/C [19]: 1.03 | T/C [20]: 1.1 | T/C [21]: 1 | T/C [22]: 1.04 | T/C [23]: 1.16 | T/C [24]: 2.52 | inhibition [3]: Active | Activity [25]: Active

CCc1cc(=O)oc2c1cc(CC)c1occ(C)c12
pIC50 [1]: 4.75 | pIC50 [2]: < 3.70 | inhibition [3]: Active

CCCc1cc(=O)oc2c1cc(CC)c1occ(C)c12
pIC50 [1]: 4.70 | pIC50 [2]: 3.79 | inhibition [3]: Active

CCc1cc(=O)oc2c1cc(C)c1occ(C)c12
inhibition [26]: Active | pIC50 [1]: 5.10 | pIC50 [2]: 4.30 | inhibition [3]: Active
